# ROMK mod – modulators of human ROMK potassium channel; P48048; Tet-inducible ROMK, thallium flux fluorescence; actives lie on both sides; B-score at 10 µM; 130,000 tested, 2% active; AID 1918;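 active means signal ratio slope over the read window, or its plate-corrected B-score, at least 3 SD from the plate mean, either direction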;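 further: B-score of the F/F0 ratio slope over 7 to 12 s after thallium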
# Calb biofilm kill – mixture kills Candida albicans biofilm cells; 120,000 tested, 0.02% active; AID 1242; C. albicans biofilm persisters + clotrimazole, fluorescence viability; primary screen in compound mixtures of four per well; inhibition, % at 7.6 µM;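 active means inhibition above 30.3% in the primary screen of four-compound pools, then above 30% when the compound was retested; inconclusive means passed the primary limit but could not be retested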;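 further: compounds exposed to preformed 24 h biofilms for 48 h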
#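 Probe or stimulus – Clotrimazole 50 µg/mL co-treatment · System – C. albicans biofilms · Schedule – 24 h biofilm formation, then 48 h compound exposure, 37 °C · Evaluation – percent inhibition of biofilm viability · Technique – 2-h Alamar Blue fluorescence, 535/590 nm excitation/emission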
# TRPML3 agonist – agonists of human TRPML3 channel; HEK293 TRPML3-YFP, Fluo-8 calcium fluorescence; 100% = the carbachol control signal; activation, % at 3 µM; AID 1448; 220,000 tested, 0.29% active;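 active means activation above its plate's cutoff, the mean activation of the plate's test wells plus 3 SD, cut at about 12% in these data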
# Target sequence (Q8TDD5 whole entry, looked up): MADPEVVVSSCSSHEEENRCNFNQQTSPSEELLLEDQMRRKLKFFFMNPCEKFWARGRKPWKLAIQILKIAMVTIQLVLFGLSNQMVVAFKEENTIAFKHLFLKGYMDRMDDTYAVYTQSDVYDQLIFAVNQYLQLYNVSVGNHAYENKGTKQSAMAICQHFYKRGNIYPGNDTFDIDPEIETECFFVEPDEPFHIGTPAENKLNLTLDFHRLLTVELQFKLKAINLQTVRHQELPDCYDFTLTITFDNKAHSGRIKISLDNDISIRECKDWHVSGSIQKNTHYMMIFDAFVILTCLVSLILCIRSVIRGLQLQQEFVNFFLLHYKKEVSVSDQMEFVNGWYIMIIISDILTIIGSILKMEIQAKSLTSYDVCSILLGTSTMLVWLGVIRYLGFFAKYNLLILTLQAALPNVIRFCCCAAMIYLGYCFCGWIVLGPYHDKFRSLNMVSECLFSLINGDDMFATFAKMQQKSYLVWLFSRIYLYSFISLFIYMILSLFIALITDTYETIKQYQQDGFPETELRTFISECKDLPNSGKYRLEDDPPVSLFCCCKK
#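 system = HEK293 cells stably carrying human TRPML3-YFP | doses = one concentration, 3 µM nominal, 0.3% DMSO | timing = dye loading 1 h 37 °C then 30 min ambient, 125 s read | detection = Fluo-8 calcium dye fluorescence, ex 470-495, em 515-575 nm | benchmarks = high control carbachol 87 µM, low control DMSO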
# TRPN1 ag – activates the zebrafish TRPN1 channel; 220,000 tested, 0.18% active; AID 1424; HEK293 zebrafish TRPN1-YFP, Fluo-8 calcium fluorescence; 100% = response to 87 µM carbachol; activation, % at 3 µM;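 active means activation above its plate's cutoff, the mean activation of test wells on that plate plus 3 SD, cut at about 19% in these data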
#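 Material: zebrafish TRPN1-YFP in HEK293 cells; Doses: single test compound dose, 3 µM nominal, 0.3% DMSO; Timing: dye loading 1 h at 37 °C, then 30 min room temperature; Technique: intracellular calcium fluorescence with Fluo-8; Benchmarks: high carbachol 87 µM, low DMSO alone.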
# ABCG2 block – blocks JC-1 efflux by human ABCG2 transporter. Q9UNQ0. IgMXP3 cells, flow cytometry. inhibition, % at 6.6 µM. 190,000 tested, 0.1% active. AID 1325;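 active means inhibition above 80%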
#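 material = IgMXP3 (ABCG2) plus far-red-tagged CCRF-Adr (ABCB1) cells | amount = 3 million cells/mL, equal mix of both lines | also added = JC-1 transporter substrate | dosing = one concentration, 6.6 µM final | schedule = 10 min at 25 °C | measured by = flow cytometric JC-1 green MFI at 530 nm | read-out basis = percent efflux inhibition, scaled nicardipine 100% to DMSO 0%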
# ABCB1 block – blocks JC-1 efflux by human ABCB1 transporter; P08183; CCRF-Adr cells, flow cytometry; inhibition, % at 6.6 µM; 190,000 tested, 0.067% active; in the data active means inhibition above about 40%;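 further: higher value means more JC-1 retained so stronger ABCB1 efflux block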
# ROMK retest – retested hit modulating human ROMK potassium channel; 3,000 tested, 54% active; normalized thallium flux (F/F0 slope) at 10 µM; ROMK thallium flux, fluorescence ratio; hits give low values; shares compounds with ROMK mod;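 active means Flux at 10 µM at least 3 SD below or above vehicle control mean in one or both replicates; inconclusive means no clear call, values can overlap the other calls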
# Hits are given with their value; - = inactive; ? = inconclusive; . = no result shown. The sample as a whole holds a higher share of hits than the screen did.
SMILES,ROMK mod,Calb biofilm kill,TRPML3 agonist,TRPN1 ag,ABCG2 block,ABCB1 block,ROMK retest
Cc1ccc(C(=O)Cn2nnc(-c3cccs3)n2)cc1,.,-,-,-,.,.,.
COc1ccc(CNC(=O)c2ccc(C(C)C)cc2)cc1,.,-,-,-,-,-,.
O=C(COC(=O)c1cccc2ccccc12)NCC1CCCO1 (centres undefined),-,-,-,-,-,-,.
Cc1cccc(C(=O)NNC(=O)c2ccc(Br)cc2)c1,.,-,-,-,-,-,.
CC1CCCCN1S(=O)(=O)c1ccccc1[N+](=O)[O-] (centres undefined),-,-,-,-,-,-,.
CCCC(c1nnnn1C(C)(C)C)N1CCN(Cc2ccccc2OC)CC1 (centres undefined),-,-,-,-,-,-,.
CCOC(=O)C1(CCCc2ccccc2)CCN(C(=O)CCC2=NNC(=O)CC2)CC1,.,-,-,-,-,-,.
CS(=O)(=O)c1nc(-c2ccc(F)cc2)cc(C(F)(F)F)n1,-2.55,-,-,-,-,-,0.0583
Cc1cccn2c(=O)c3cc(C#N)c(=NC(=O)c4ccncc4)n(CCCOC(C)C)c3nc12,-4.3,.,-,-,-,-,0.049
O=C(CCl)Nc1cccc(Oc2ccccc2)c1,-4.8,-,-,-,-,-,?
CCOc1ccc2c(c1)/C(=C(\C(Cl)=C(Cl)Cl)[N+](=O)[O-])N2,-4.73,-,-,-,-,-,0.0534
Nc1nc(-c2ccccc2)cn1/N=C/c1ccccc1,7.27,-,-,-,.,.,-
O=C(c1cccc([N+](=O)[O-])c1)c1ccc2c(c1)C(=O)N(c1c[nH]c(=O)[nH]c1=O)C2=O,-,-,-,-,-,-,.
O=C(NC(CC(=O)N1CCN(c2ccc([N+](=O)[O-])cc2)CC1)c1ccccc1)c1ccccc1Cl (centres undefined),-,-,-,-,-,-,.
O=C(NC1=NCCS1)C12CC3CC(C1)CC(C(=O)NC1=NCCS1)(C3)C2,-,.,-,-,-,-,.
COc1ccc(NC(=O)COc2ccc(/C=N/n3c(C)nnc3C)cc2OC)cc1,.,.,-,-,-,-,.
COc1ccc(N2CCN(CC(O)COc3ccc4c(c3)CCC4)CC2)cc1 (centres undefined),-4.52,.,-,-,-,-,0.0613
COc1cc(C2NC(=O)C(C#N)=C(Nc3cccc(C)c3)S2)ccc1O (centres undefined),.,-,-,-,.,.,.
COc1ccccc1C(=O)Oc1ccc2c(c1)O/C(=C\c1ccncc1)C2=O,.,-,-,-,-,-,0.061
O=C(O)c1ccc(N2C(=O)c3ccc(C(=O)c4cccc([N+](=O)[O-])c4)cc3C2=O)cc1,2.22,-,-,-,-,-,-
CCC(CC)NC(=O)c1cccc(NC(=O)C(C)C)c1,-,-,-,-,-,.,.
CC(C)CC(=O)NCCCCc1ccccc1,.,-,-,-,-,-,.
Cc1cccc(CN2C(=O)c3ccccc3Sc3ccc(C(=O)O)cc32)c1,-,-,-,-,.,.,.
O=C1NC(=S)CN1c1ccccc1,-,-,-,-,.,.,.
O=C1Nc2ccccc2C(O)(C(=O)N2CCCCC2)N1c1ccccc1 (centres undefined),.,.,-,-,-,-,.
SMILES,ROMK mod,Calb biofilm kill,TRPML3 agonist,TRPN1 ag,ABCG2 block,ABCB1 block,ROMK retest
CC(C)CC(=O)Nc1ccccc1N1CCCC1,-6,-,-,-,-,-,-
CCN1C=C(Cc2ccc(OC)cc2)C2=C(C1)C(c1ccc(OC)cc1)C(C#N)=C(N)O2 (centres undefined),.,.,-,-,-,-,?
COc1ccc2c(C#N)c3ccccn3c2c1,-3.1,-,-,-,-,-,0.045
Cc1ccc(S(=O)(=O)C(C#N)c2nc3ccccc3nc2N2CCC(C)CC2)cc1 (centres undefined),.,.,-,-,-,-,0.068
COc1ccc(C(=O)NNC(=O)CSc2nnc(C)n2C)cc1,-,-,-,-,-,-,.
CC(O)c1nc2ccccc2n1CC(=O)Nc1ccc(F)cc1Cl (centres undefined),-,-,-,-,-,-,.
O=C(C1CC=CCC1)N1CCC(CO)(Cc2ccc(Cl)cc2)CC1 (centres undefined),-,-,-,-,-,-,.
N=c1n(Cc2ccccc2)c2ccccc2n1CC(O)COc1ccccc1 (centres undefined),.,.,-,-,-,-,.
COc1ccc(NC(=O)C2CC2)cc1-n1cnnn1,.,.,-,-,-,-,.
O=C(COC(=O)c1cc(-c2ccc(F)cc2)nc2ccccc12)NCC1CCCO1 (centres undefined),-4.4,-,-,-,-,-,0.066
O=C(COC(=O)C1CCN(S(=O)(=O)c2ccc3c(c2)OCCO3)CC1)Nc1ccc(C(F)(F)F)cc1,.,-,-,-,-,-,.
O=C(O)c1ccc2c3c(cccc13)C(=O)N(c1ccccc1)C2=O,-,-,-,-,-,-,.
COc1ccc(CNCCC(c2ccc(F)cc2)c2ccc(OC)cc2)cc1 (centres undefined),-4.16,-,-,-,-,-,0.0528
CCOC(=O)C1=C(N)OC2=C(C(=O)CC(C)(C)C2)C1c1cc(CSc2nnnn2C)cs1 (centres undefined),-4.1,-,-,-,-,-,?
CCOC(=O)N/N=C/c1cc(C)n(-c2ccccc2)c1C,2.4,-,-,-,-,-,-
CC(=Nc1cccc(O)c1)c1sc2ccccc2c1O,-2.4,.,-,-,-,-,0.058
N=c1n(CCN2CCCCC2)c2ccccc2n1CC(O)c1ccc(Cl)c(Cl)c1 (centres undefined),-4.5,.,-,-,-,-,0.046
CCCc1[nH]nc2c1C(c1ccc(OC)cc1OC)C(C#N)=C(N)O2 (centres undefined),.,.,-,-,-,-,.
C=CCn1c(=S)[nH]c2nc3c(cc2c1=O)CCCC3,.,.,-,-,-,-,.
O=C(c1cc2c(s1)CCCC2)N1CCN(C(=O)C2CCCO2)CC1 (centres undefined),-,.,-,-,-,-,.
CC1CCCCC1NC(=O)/C(C#N)=C/c1ccc2c(c1)OCCO2 (centres undefined),-,-,-,-,-,-,.
CCCc1nc(SCC(=O)N2CCC(Cc3ccccc3)CC2)c2c(=O)n(C)c(=O)n(C)c2n1,.,.,-,-,-,-,?
COc1cccc(NC(=S)N(CCCN2CCC(C)CC2)Cc2cccs2)c1,-3.45,-,-,-,-,-,0.0607
N#Cc1ccccc1Cn1c(=O)n(CCCC(=O)NCc2ccc3c(c2)OCO3)c(=O)c2ccccc21,3.6,-,-,-,-,-,-
COc1ccc(-c2cc(C(F)(F)F)nc(S(C)(=O)=O)n2)cc1,-4.23,.,-,-,-,-,0.0552
Cc1ccc(SCCC(=O)OCC(=O)NCC2CCCCC2)cc1,3,-,-,-,-,-,-
COC(=O)[C@@H]1C[C@@]2(O)[C@@H](O)[C@@H](O)[C@@H](O)C[C@H]2N1Cc1ccc(C(F)(F)F)cc1,.,-,.,.,.,.,-
